Screening results from PubChem.
PG9 binder: small molecules binding HIV-1 gp120 antibody PG9. AID 624416. 360,000 compounds, 0.43% hits. TR-FRET gp120-PG9 antibody binding. inhibition, % at 6.7 µM; in the data active = inhibition above about 8.5%
Tb MetRS inh: Trypanosoma brucei MetRS inhibition. purified T. brucei MetRS, ATP depletion, Kinase-Glo luminescence. inhibition, % at 11.9 µM. 360,000 compounds, 0.4% hits;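 active = inhibition above a per-plate cutoff of the control wells' mean inhibition plus 3 SD, cut at about 5.5% in these data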;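 note: 0% = DMSO wells median and 100% = median of wells with control inhibitor compound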
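Test system – parasite MetRS enzyme · Reagent – substrates ATP, L-methionine and bulk Escherichia coli tRNA · Doses – 11.9 µM compound single dose, 0.9% DMSO · Times – 15 min enzyme-compound preincubation, 2 h reaction, 10 min detection, 25 °C · Signal – Kinase-Glo luminescence, ATP depletion format · Controls – DMSO-only wells as low control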
Rev-erbA mod: modulates human Rev-erb alpha binding to DNA. activity, % at 10 µM. AID 1259318. P20393. Rev-erbα–FITC-DNA binding, fluorescence polarization, 90 min. 370,000 compounds, 0.79% hits;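 active = activity above about 14%, limit read from the data; passing the limit was not always enough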;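 note: 0% = DMSO wells with 35 nM protein and 100% = DMSO wells with 750 nM protein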
Target sequence (P20393 whole entry, looked up): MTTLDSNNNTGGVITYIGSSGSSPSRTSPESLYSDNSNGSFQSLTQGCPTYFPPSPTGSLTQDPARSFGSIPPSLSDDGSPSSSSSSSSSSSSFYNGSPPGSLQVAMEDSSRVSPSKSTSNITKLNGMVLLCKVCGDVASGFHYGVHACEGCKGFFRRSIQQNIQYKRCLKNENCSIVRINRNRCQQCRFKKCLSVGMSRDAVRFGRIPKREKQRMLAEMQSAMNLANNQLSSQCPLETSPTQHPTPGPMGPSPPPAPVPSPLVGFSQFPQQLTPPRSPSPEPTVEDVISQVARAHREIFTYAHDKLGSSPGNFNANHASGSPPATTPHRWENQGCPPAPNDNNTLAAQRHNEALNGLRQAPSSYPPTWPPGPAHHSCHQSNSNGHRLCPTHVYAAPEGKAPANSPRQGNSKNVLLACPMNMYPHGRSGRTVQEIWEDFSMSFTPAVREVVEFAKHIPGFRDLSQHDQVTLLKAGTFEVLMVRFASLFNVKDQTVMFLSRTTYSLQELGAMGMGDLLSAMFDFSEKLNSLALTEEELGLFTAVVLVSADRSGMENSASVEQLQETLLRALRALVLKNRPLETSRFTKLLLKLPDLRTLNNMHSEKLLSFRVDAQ
Rin1-Abl PPI inh: inhibitors of human Rin1-Abl protein interaction | P00519+Q13671 | TR-FRET Rin1/Abl binding, biochemical | inhibition, % at 7.35 µM | 360,000 compounds, 0.4% hits; in the data active = inhibition above about 5%, passing the limit was not always enough
PG9 binder conf: PG9 antibody binding, confirmed | AID 651571 | inhibition, % at 6.7 µM | shares compounds with PG9 binder | TR-FRET PG9 antibody binding, biochemical | 1,500 compounds, 90% hits; in the data active = inhibition above about 9%
PGV04 Ab binding: binds control antibody PGV04 in PG9 binder counter-screen. shares compounds with PG9 binder. TR-FRET PGV04 antibody-gp120 binding, biochemical. inhibition, % at 6.7 µM. 1,500 compounds, 95% hits; in the data active = inhibition above about 9.5%
PG9 bind DR: small molecules binding HIV-1 gp120 antibody PG9; TR-FRET PG9 antibody-gp120 binding inhibition; shares compounds with PG9 binder; IC50, µM; 95 tested, under 10 active; in the data active = IC50 below about 10 µM
PGV04 DR counter: PGV04 binding, dose response counter-screen | TR-FRET binding to control antibody PGV04 | shares compounds with PG9 binder | AID 651937 | IC50, µM | 95 compounds, 20% hits
PG126 DR counter: counter-screen for PG9 binders: binding to control antibody PG126; TR-FRET binding to antibody PG126, counterscreen; IC50, µM; shares compounds with PG9 binder; 95 compounds, 20% hits
* marks the source's active call; other numbers are inactive results; i = inactive; . = no result shown. Sampled rows, rich in hits. Any-hit rate of the full collection: about 1.8%. Cut-off read from the data, not from the text of the source, unless noted: active = IC50 below about 9 µM; inactive = the rest.

SMILES | PG9 binder | Tb MetRS inh | Rev-erbA mod | Rin1-Abl PPI inh | PG9 binder conf | PGV04 Ab binding | others
Cc1ccc(-c2c(C(=O)Nc3ccccc3C)c(C)[nH]c(=S)c2C#N)o1 | 15* | 0 | 5 | -33 | 11* | 11*
COC(=O)c1sc(NC(=O)COc2ccccc2C)nc1C | 11* | 0 | 10 | -3 | 20* | 28*
NC[C@@H]1O[C@H](O[C@@H]2[C@@H](CO)OC(O[C@@H]3[C@@H](O)[C@H](N)C[C@H](N)[C@H]3O[C@@H]3O[C@H](CN)[C@@H](O)[C@H](O)[C@H]3N)[C@@H]2O)[C@H](N)[C@@H](O)[C@@H]1O (some centres not stated) | . | . | 6 | . | . | .
O=C(O)[C@@H](S)[C@@H](S)C(=O)O | . | . | -2 | . | . | .
Cc1ccc2cc(CN(c3ccccc3C)S(=O)(=O)c3ccccc3)c(=O)[nH]c2c1 | 14* | 0 | -1 | -3 | 26* | 45*
Nc1[nH]c(C(=O)c2ccccc2)c(-c2ccc(Br)cc2)c1C(=O)N1CCN(CCO)CC1 | . | . | -7 | . | . | .
O=[N+]([O-])c1ccc(CSc2nc3ncc(Br)cc3[nH]2)cc1 | 1 | 2 | -17 | 0 | . | .
Cn1c(C(=O)OCC(=O)NCc2cccs2)cc2sccc21 | 9.6* | -2 | 7 | -17 | 17* | 27*
CCCC1CCC2(CC1)CCC2OC(=S)NCCc1ccc(Cl)cc1 (configuration not stated) | . | . | 0 | . | . | .
CCOC(=O)c1c(C)[nH]c(C)c1C(=O)CSc1nc2ccccc2[nH]1 | -1 | 0 | -5 | -2 | . | .
CSc1ccc(S(=O)(=O)Nc2ccccc2C(=O)N2CCOCC2)cc1 | 8.8* | 0 | 6 | 5 | 22* | 22* | PG9 bind DR=>67;PGV04 DR counter=>67;PG126 DR counter=>67
O=C(c1cccnc1Cl)N1CCOCC1 | -3 | 0 | 0 | -1 | . | .
O=C1COc2ccc(C(=O)COC(=O)c3ccc(F)cc3Cl)cc2N1 | 32* | 0 | 14 | -5 | 37* | 47*
O=C(Nc1nc2c(F)cc(F)cc2s1)C1CCN(C(=O)c2ccc(F)cc2)CC1 | 9.1* | -1 | 6 | 1 | 9.7* | 17*
COc1ccc(/C=C/C(=O)NC(=S)N2CCOCC2)cc1 | 0 | 0 | -1 | -1 | . | .
Cc1ccc(-c2nnc3n2N=C(c2ccc(-c4ccccc4)cc2)CS3)cc1 | . | . | -13 | . | . | .
COC(=O)/C=c1/sc2nc3ccccc3n2c1=O | 2 | 0 | 3 | 1 | . | .
COCCNC(=O)c1c[nH]c2ccc(S(=O)(=O)Nc3ccccc3F)cc2c1=O | 9.6* | -1 | -1 | 1 | 22* | 23*
Cc1ccc(NC(=O)CNNC(=O)c2cccc([N+](=O)[O-])c2)cc1[N+](=O)[O-] | 0 | 0 | 0 | 3 | . | .
CC(C)=CC(=O)O[C@@H]1Cc2cc3ccc(=O)oc3cc2OC1(C)C | -1 | 0 | 4 | 1 | . | .
O=C(COC(=O)c1cn(-c2ccccc2)nc1-c1ccccc1)Nc1ncc(Cl)cc1Cl | 15* | 0 | 8 | -6 | 22* | 33*
O=C(CCC(=O)N/N=C/c1ccc(Br)s1)NCc1ccccc1 | 0 | 0 | 5 | 2 | . | .
O=C1Nc2ccccc2Nc2ccccc21 | -3 | -1 | 0 | -1 | . | .
C[C@H]1[C@@H](OC(=O)NCc2ccc(Cl)cc2)CC[C@@]23CCCN2C(=O)CCC[C@@H]13 | . | . | -6 | . | . | .
CCOc1ncccc1C(=O)Nc1ccc(S(=O)(=O)N2CCCC2)cc1 | 9.6* | -1 | 15 | 0 | 13* | 18*
SMILES | PG9 binder | Tb MetRS inh | Rev-erbA mod | Rin1-Abl PPI inh | PG9 binder conf | PGV04 Ab binding | others
C=CCN(C)CC#Cc1ccc(F)cc1 | . | . | -4 | . | . | .
Cc1ccc(NC(=O)CSc2nnc(-c3ccncc3)n2C)cc1C | 17* | 0 | 4 | -2 | 15* | 40*
Cc1ccc(-n2nc3c(=S)[nH]nc(C)c3c2C)cc1 | 45* | -1 | 2 | i | 28* | 25* | PG9 bind DR=>67;PGV04 DR counter=i;PG126 DR counter=i
Cc1ccc(-c2nnn3c2nc(Cl)c2ccccc23)cc1 | 0 | 0 | -2 | -3 | . | .
CC(=O)NC(c1ccco1)c1ccc2cccnc2c1O (configuration not stated) | . | -1 | . | 7 | . | .
COC(=O)/C(=C\Nc1ccc(Cl)cc1Cl)NC(=O)c1ccc(OC)cc1 | -2 | 2 | -1 | -1 | . | .
C[C@H](CO)N1C[C@H](C)[C@@H](CN(C)Cc2ccc(C(=O)O)cc2)Oc2c(NC(=O)c3ccncc3)cccc2C1=O | 0 | 0 | -3 | 5 | . | .
O=c1oc(-c2cccs2)nc2c1cnn2-c1ccccc1 | 9.5* | -1 | 2 | -3 | 13* | 18*
CCn1c(CNC(=O)c2ccccc2Cl)cc2ccccc21 | 10* | -1 | 7 | -1 | 24* | 35*
O=C1C=Cc2cccc3ccc(O)c1c23 | 16* | 0 | -6 | 1 | 20* | 26*
C#CCNC(=O)C[C@@H]1C(=O)N(CC=C)C2=CCCCC[C@]21C(=O)OC | . | . | 2 | . | . | .
CCCCC(=O)Nc1ccc(C(=O)Nc2ccc(S(=O)(=O)N3CCCC3)cc2)cc1 | 18* | -1 | 9 | -16 | 19* | 38*
COc1ccc(-n2ncc3c(=O)n(CC(=O)Nc4ccc5c(c4)OCCO5)cnc32)cc1 | 12* | -1 | 22 | 1 | 19* | 23*
C1CCN2C[C@@H]3C[C@H](CN4CCCC[C@@H]34)[C@H]2C1 | . | . | -3 | . | . | .
CCOC(=O)C(C(C)=O)c1c(Br)c(O)c(O)c2c(C(=O)c3ccc(C)cc3)coc12 (configuration not stated) | 9.4* | 0 | 0 | 3 | 18* | 19*
COC(=O)CCC(=O)NC(=S)Nc1sc(C)c(C)c1C(N)=O | 36* | 0 | 12 | -4 | 33* | 42*
COc1ccccc1NS(=O)(=O)c1cccc(NC(=O)c2[nH]c(C)c(C(C)=O)c2C)c1 | 12* | 0 | 1 | -2 | 21* | 19* | PG9 bind DR=>67;PGV04 DR counter=>67;PG126 DR counter=>67
COc1ccc2c(Cl)c(C(N)=O)sc2c1 | 18* | -1 | 5 | -223 | 26* | 35*
CCc1cc(=O)oc2cc(C)cc(O)c12 | 15* | 0 | 1 | -18 | 14* | 20*
O=C(c1c[nH]c2ccccc12)N1CCN(c2ccccc2)CC1 | -1 | 0 | 5 | 1 | . | .
C=CCNc1ncnc2c1ncn2[C@H]1CN(Cc2ccc3c(c2)OCO3)C[C@@H](CO)O1 | 4 | 0 | -3 | 4 | . | .
